The source of these data is ChEMBL document CHEMBL1155677, “Inhibitory effects on HIV-1 protease of constituents from the wood of Xanthoceras sorbifolia” (J Nat Prod, 2000).

Broadly, the IC50 is the concentration needed to halve the response being measured. Read a low IC50 as higher potency. In general, inhibition refers to the drop in the measured response relative to a control, in per cent.

For one test, the target named is Protease (Human immunodeficiency virus 1, UniProt Q9YQ12). Nature of the test: Inhibition of HIV1 protease. Summed up:
(§1)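 HIV-1 protease inhibition was measured with a commercial HIV protease assay kit, which supplied both the enzyme and the reagents. Acetyl pepstatin from the same kit served as the positive control. The assay was run and percent inhibition calculated by a previously published procedure. Fractions were tested at 100 µg/mL.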

Test [1] deals with Protease (Human immunodeficiency virus 1) (UniProt Q9YQ12). Nature of the test: Inhibition of HIV1 protease at 100 ug/ml. The procedure, abridged: as §1
Sequence of Protease (Human immunodeficiency virus 1) (Q9YQ12 as listed by the source): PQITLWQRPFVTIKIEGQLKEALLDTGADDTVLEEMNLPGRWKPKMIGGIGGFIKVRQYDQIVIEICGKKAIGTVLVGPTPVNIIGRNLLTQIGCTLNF

Sequence of Protease (Q9YQ12 whole entry): as the sequence (Q9YQ12 as listed by the source) above

`CC(C)=CCC[C@H](C(=O)O)[C@@H]1CC[C@]2(C)C3=CC[C@@H]4[C@](C)(CC[C@H](O)[C@]4(C)CO)[C@H]3CC[C@@]12C` gave an IC50 on Protease of 212 µM. The inhibition in test [1] stood at 53%.

On Protease, `C=C(CC[C@@H](C)[C@H]1CC[C@@]2(C)[C@@H]3CC[C@H]4C(C)(C)[C@@H](O)CC[C@@]45C[C@@]35CC[C@]12C)C(C)C` had a half-inhibitory concentration (IC50) of over 227 µM. Moreover, the inhibition in test [1] is 19%.

On Protease, `CC1(C)CC[C@]2(C(=O)O)CC[C@]3(C)C(=CC[C@@H]4[C@@]5(C)CC[C@H](O)C(C)(C)[C@@H]5CC[C@]43C)[C@@H]2C1` [OLEANOLIC_ACID] had a 50% inhibitory concentration (IC50) of 21.9 µM. Moreover, the inhibition in test [1] is 96%.

Compound `CC(C)=CCC[C@H](C(=O)O)[C@@H]1CC[C@]2(C)C3=CC[C@@H]4[C@](C)(CC[C@@H](O)[C@]4(C)CO)[C@H]3CC[C@@]12C` had a 50% inhibitory concentration (IC50) against Protease of over 212 µM. In addition, the inhibition in test [1] was 26%.

In turn, `CC(C)=CCC[C@H](C(=O)O)[C@@H]1CC[C@]2(C)C3=CC[C@@H]4[C@](C)(CCC(=O)[C@]4(C)CO)[C@H]3CC[C@@]12C` [XANTHOCERASIC ACID] yielded an IC50 against Protease of over 212 µM. In test [1], the inhibition was determined as 14%.

Regarding `CC(=O)N[C@H](C(=O)N[C@H](C(=O)N[C@@H](CC(C)C)[C@@H](O)CC(=O)N[C@@H](C)C(=O)N[C@@H](CC(C)C)[C@@H](O)CC(=O)O)C(C)C)C(C)C` [ACETYLPEPSTATIN], on Protease, the IC50 is 0.233 µM. Besides, the inhibition in test [1] worked out at 100%.

Consider `Oc1cc(O)c2c(c1)O[C@@]1(c3cc(O)c(O)c(O)c3)Oc3cc(O)c4c(c3[C@@H]2[C@H]1O)O[C@H](c1ccc(O)c(O)c1)[C@H](O)C4`, for which, on Protease, the IC50 is 118 µM. Besides, the inhibition in test [1] stood at 89%.

As to `CC(=O)OC[C@@]1(C)C(=O)CC[C@@]2(C)[C@H]1CC=C1[C@@H]2CC[C@@]2(C)[C@H]([C@H](CCC=C(C)C)C(=O)O)CC[C@]12C`, the IC50 on Protease was over 195 µM. The inhibition in test [1] is 26%.

The compound `CC(C)=CCC[C@H](C(=O)O)[C@@H]1CC[C@]2(C)C3=CC[C@H]4C(C)(C)[C@@H](O)CC[C@]4(C)[C@H]3CC[C@@]12C` gave an IC50 against Protease of 219 µM. Besides, the inhibition in test [1] is 50%.

Compound `CC(C)=CCC[C@H](C(=O)O)[C@@H]1CC[C@]2(C)C3=CC[C@H]4C(C)(C)C(=O)CC[C@]4(C)[C@H]3CC[C@@]12C` showed a concentration for half-maximal inhibition (IC50) at Protease of 44 µM. Also, in test [1], the inhibition was 90%.

At Protease, `Oc1cc(O)c2c(c1)O[C@@]1(c3ccc(O)c(O)c3)Oc3cc(O)c4c(c3[C@@H]2[C@H]1O)O[C@H](c1ccc(O)c(O)c1)[C@H](O)C4` [PROANTHOCYANIDIN A2] returned an IC50 of over 173 µM. For the same compound, in test [1], the inhibition was -2%.
